This note sets out measurements from ChEMBL document CHEMBL3232768, “Structure-activity relationships of β-hydroxyphosphonate nucleoside analogues as cytosolic 5'-nucleotidase II potential inhibitors: synthesis, in vitro evaluation and molecular modeling studies” (Eur J Med Chem, 2014).

The term inhibition denotes how much of the control response was suppressed. What is called Ki is a dissociation constant, usually derived from enzyme kinetics or from competition with a known ligand.

Where only a bound is given, the exact number is not on record here.

The species named for one assay is Homo sapiens. Put plainly: Inhibition of recombinant C-terminal His-tagged cN2 N-terminal 30 amino acid deletion mutant (unknown origin) expressed in Escherichia coli BL21 using IMP as substrate at 1 mM after 5 mins by green malachite phosphate assay. Summed up:
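Enzyme was purified from E. coli BL21 carrying pET24b by His-Trap affinity and then Superdex 75 gel filtration. Final enzyme was 0.1 in 50 mM imidazole pH 6.5, 500 mM NaCl, 10 mM MgCl₂, 1 mM DTT on ice. The reaction was started with 50 IMP plus equimolar Mg²⁺ and run 5 min at 37 °C. Malachite green reagent stopped it; released phosphate was read above 630 nm against a phosphate calibration curve.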

Assay [1] in a line: Competitive inhibition of recombinant C-terminal His-tagged cN2 N-terminal 30 amino acid deletion mutant (unknown origin) expressed in Escherichia coli BL21 using IMP as substrate by double reciprocal plot analysis. The arrangement: species or system Homo sapiens. Summed up: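 Kinetic assay with His-Trap and Superdex 75-purified enzyme at 0.1. Buffer was 50 mM imidazole pH 6.5, 500 mM NaCl, 10 mM MgCl₂, 1 mM DTT, with enzyme and substrate freshly prepared in it. Rate constants were measured at IMP from 200 to 3 mM to derive Ki. It was also used for compounds that react with the malachite green colorant.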

For the compound `O=c1ccn([C@@H]2O[C@H]([C@H](O)CP(=O)(O)O)[C@@H](O)[C@@H]2O)c(=O)[nH]1`, in the assay listed under Homo sapiens, the inhibition turned out to be 25%. Moreover, the Ki in assay [1] is greater than 100 mM.
As to `Nc1ccn([C@@H]2O[C@H]([C@@H](O)CP(=O)(O)O)[C@@H](O)[C@H]2O)c(=O)n1`, the inhibition in the assay filed under Homo sapiens is 42%.
Still for that read-out and setting: the figure for `CCCCC#Cc1cn([C@@H]2O[C@H]([C@H](O)CP(=O)(O)O)[C@@H](O)[C@H]2O)c(=O)[nH]c1=O` is 45%.
Turning to `Nc1ccn([C@@H]2O[C@H]([C@H](O)CP(=O)(O)O)[C@H](O)[C@@H]2O)c(=O)n1`, the inhibition in the assay listed under Homo sapiens was 35%. In addition, the inhibition constant (Ki) in assay [1] is 11.1 mM.
As for `O=c1[nH]c(=O)n([C@@H]2O[C@H]([C@H](O)CP(=O)(O)O)[C@@H](O)[C@H]2O)cc1-c1ccccc1`, the inhibition in the assay filed under Homo sapiens amounted to 24%.
Consider `Nc1nc(=O)n([C@@H]2O[C@H]([C@H](O)CP(=O)(O)O)[C@@H](O)[C@H]2O)cc1C#Cc1ccccc1`, for which, in assay [1], the Ki amounted to 8.85 mM.
In the case of `CCOP(=O)(C[C@@H](O)[C@H]1O[C@@H](n2ccc(N)nc2=O)[C@H](O)[C@@H]1O)OCC`, in the assay filed under Homo sapiens, the inhibition was 18%.
As for `O=c1ccn([C@@H]2O[C@H]([C@H](O)CP(=O)(O)O)[C@@H](O)[C@H]2O)c(=O)[nH]1`, the inhibition in the assay filed under Homo sapiens was determined as 72%. In addition, the inhibition constant (Ki) in assay [1] turned out to be 2.08 mM.
In the case of `CCCCC#Cc1cn([C@@H]2O[C@H]([C@H](O)CP(=O)(O)O)[C@@H](O)[C@H]2O)c(=O)nc1N`, the inhibition in the assay listed under Homo sapiens is 40%.
As to `CCOP(=O)(C[C@@H](O)[C@H](CO)O[C@H](CO)n1ccc(=O)[nH]c1=O)OCC`, the inhibition in the assay listed under Homo sapiens was determined as 10%.
Take `CC(C)(C)C#Cc1cn([C@@H]2O[C@H]([C@H](O)CP(=O)(O)O)[C@@H](O)[C@H]2O)c(=O)[nH]c1=O`: the inhibitory constant (Ki) in assay [1] was determined as 5.94 mM.
With `Nc1ccn([C@@H](CO)O[C@@H](CO)[C@H](O)CP(=O)(O)O)c(=O)n1`, the inhibition in the assay listed under Homo sapiens is 45%. In addition, in assay [1], the Ki was 4.06 mM.
For `Nc1ccn([C@@H]2O[C@H]([C@H](O)CP(=O)(O)O)[C@@H](O)[C@H]2O)c(=O)n1` the same measures were 85% and 1.74 mM.
On to `O=c1ccn([C@@H]2O[C@H]([C@@H](O)CP(=O)(O)O)[C@@H](O)[C@H]2O)c(=O)[nH]1`, for which, in the assay listed under Homo sapiens, the inhibition is 43%.
With `O=c1ccn([C@@H]2O[C@H]([C@H](O)CP(=O)(O)O)[C@H](O)[C@H]2O)c(=O)[nH]1`, in the assay listed under Homo sapiens, the inhibition was determined as 25%.
As for `CCOP(=O)(C[C@@H](O)[C@H]1O[C@@H](n2ccc(=O)[nH]c2=O)[C@H](O)[C@@H]1O)OCC`, the inhibition in the assay filed under Homo sapiens came out at 11%.
Turning to `Nc1nc(=O)n([C@@H]2O[C@H]([C@H](O)CP(=O)(O)O)[C@@H](O)[C@H]2O)cc1/C=C/c1ccccc1`, in assay [1], the Ki stood at 1.14 mM.
With `CCOP(=O)(C[C@@H](O)[C@H]1O[C@@H](n2ccc(=O)[nH]c2=O)[C@H](O)[C@H]1O)OCC`, the inhibition in the assay listed under Homo sapiens turned out to be 26%.
As for `O=c1[nH]c(=O)n([C@@H]2O[C@H]([C@H](O)CP(=O)(O)O)[C@@H](O)[C@H]2O)cc1C#Cc1ccccc1`, the Ki in assay [1] was found to be 2.18 mM.
Consider `CCOP(=O)(C[C@@H](O)[C@H](CO)O[C@H](CO)n1ccc(N)nc1=O)OCC`, for which the inhibition in the assay listed under Homo sapiens was determined as 21%.
For `Nc1ccn([C@@H]2O[C@H]([C@H](O)CP(=O)(O)O)[C@H](O)[C@H]2O)c(=O)n1`, in the assay filed under Homo sapiens, the inhibition came to 48%. Moreover, in assay [1], the Ki came to 8.9 mM.
In the case of `Nc1nc(=O)n([C@@H]2O[C@H]([C@H](O)CP(=O)(O)O)[C@@H](O)[C@H]2O)cc1-c1ccccc1`, in the assay listed under Homo sapiens, the inhibition turned out to be 60%. The inhibition constant Ki in assay [1] turned out to be 2.01 mM.
Regarding `O=c1ccn([C@@H](CO)O[C@@H](CO)[C@H](O)CP(=O)(O)O)c(=O)[nH]1`, the inhibition in the assay filed under Homo sapiens came to 20%.
On the same count and under the same terms, the figure for `CCOP(=O)(C[C@@H](O)[C@H]1O[C@@H](n2ccc(N)nc2=O)[C@@H](O)[C@@H]1O)OCC` is 20%; for `CCOP(=O)(C[C@@H](O)[C@H]1O[C@@H](n2ccc(=O)[nH]c2=O)[C@@H](O)[C@@H]1O)OCC` it is 2%.
Consider `CC(C)(C)C#Cc1cn([C@@H]2O[C@H]([C@H](O)CP(=O)(O)O)[C@@H](O)[C@H]2O)c(=O)nc1N`, for which, in the assay filed under Homo sapiens, the inhibition was 46%. In addition, the Ki in assay [1] is 7.33 mM.
As to `O=c1[nH]c(=O)n([C@@H]2O[C@H]([C@H](O)CP(=O)(O)O)[C@@H](O)[C@H]2O)cc1/C=C/c1ccccc1`, the Ki in assay [1] stood at 3.36 mM.
For `Nc1ccn([C@@H]2O[C@H]([C@H](O)CP(=O)(O)O)[C@@H](O)[C@@H]2O)c(=O)n1`, the inhibition in the assay listed under Homo sapiens came out at 80%. For the same compound, in assay [1], the Ki came out at 0.978 mM.
For `O=c1ccn([C@@H]2O[C@H]([C@H](O)CP(=O)(O)O)[C@H](O)[C@@H]2O)c(=O)[nH]1` the same measures were 25% and greater than 50 mM.
